From ChEMBL document CHEMBL1124186, “Synthesis and evaluation of tylosin-related macrolides modified at the aldehyde function: a new series of orally effective antibiotics” (1988)
Converted amounts (≈) assume the structure as drawn.

Legend:
[1] = system: Streptococcus viridans; assay: In vitro antimicrobial activity against aerobic bacteria Streptococcus viridans 9943; assay type: functional
[2] = system: Streptococcus pneumoniae; assay: In vitro antimicrobial activity against aerobic bacteria Streptococcus pneumoniae B1-438; assay type: functional, streptococcus pneum
[3] = system: Haemophilus influenzae; assay: In vitro antimicrobial activity against aerobic bacteria Haemophilus influenzae MX366,; assay type: functional
[4] = system: Streptococcus; assay: In vitro antimicrobial activity against aerobic bacteria Streptococcus C 24; assay type: functional
[5] = system: Anaerococcus prevotii; assay: In vitro antimicrobial activity against anaerobic bacteria peptococcus prevoti 1281; assay type: functional
[6] = system: Staphylococcus epidermidis; assay: In vitro antimicrobial activity against Staphylococcus epidermidis EPI1; assay type: functional
[7] = system: Streptococcus; assay: In vitro antimicrobial activity against aerobic bacteria Streptococcus D 9960; assay type: functional
[8] = system: Streptococcus; assay: In vitro antimicrobial activity against aerobic bacteria Streptococcus G Kruder; assay type: functional; conditions: Streptococcus; read-out: MIC
[9] = system: Streptococcus sanguinis; assay: In vitro antimicrobial activity against aerobic bacteria Streptococcus sanguis MX132; assay type: functional
[10] = system: Rattus norvegicus; assay: Peripheral plasma levels in rats after oral administration of 100 mg/kg dose for 4 hr; assay type: functional, organism-based; parameters: dose 100 mg/kg
Method in brief: (§1)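 Rats received 100 mg/kg orally and were sampled for peripheral plasma. Concentrations were measured by Micrococcus luteus agar-diffusion microbiological assay in Antibiotic Medium 1, with zone sizes converted using the standard curve for the appropriate compound. Each value is the average of three rats per time point.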

[11] = system: Mus musculus; assay: Peripheral plasma levels in mice after oral administration of 50 mg/kg dose for 0.5 hr; assay type: functional, organism-based; parameters: dose 50 mg/kg
Method in brief: (§2)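 Mice were given the compound orally and sampled for peripheral plasma at each time point. Plasma was assayed microbiologically against Micrococcus luteus seeded in Antibiotic Medium 1. Inhibition zone sizes were read, and concentrations were calculated from each compound's own standard curve. Each value is the mean of five mice per time point.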

[12] = system: Streptococcus; assay: In vitro antimicrobial activity against aerobic bacteria Streptococcus B 8; assay type: functional
[13] = system: Mus musculus; assay: Peripheral plasma levels in mice after oral administration of 100 mg/kg dose for 0.25 hr; assay type: functional, organism-based; parameters: dose 100 mg/kg; method in brief: as §2
[14] = system: Streptococcus pyogenes; assay: In vitro antimicrobial activity against Streptococcus pyogenes C203; assay type: functional
[15] = system: Cutibacterium acnes; assay: In vitro antimicrobial activity against anaerobic bacteria propionibacterium acnes 79; assay type: functional
[16] = system: Mus musculus; assay: Peripheral plasma levels in mice after oral administration of 50 mg/kg dose for 1 hr; assay type: functional, organism-based; parameters: dose 50 mg/kg; method in brief: as §2
[17] = system: Streptococcus pyogenes; assay: In vivo effective dose against experimental infections in rodent caused by Streptococcus pyogenes C203 when administered orally; assay type: functional; conditions: po
[18] = system: Haemophilus influenzae; assay: In vitro antimicrobial activity against aerobic bacteria Haemophilus influenzae 76; assay type: functional
[19] = system: Staphylococcus aureus; assay: In vivo effective dose against experimental infections in mice Staphylococcus aureus X1 when administered orally; assay type: functional; conditions: po
[20] = system: Staphylococcus aureus; assay: In vitro antimicrobial activity against aerobic bacteria Staphylococcus aureus 513E; assay type: functional
[21] = system: Phocaeicola vulgatus; assay: In vitro antimicrobial activity against anaerobic bacteria bacteroides vulgatus 1211; assay type: functional
[22] = system: Prevotella melaninogenica; assay: In vitro antimicrobial activity against anaerobic bacteria bacteroides melaninogenicus 1856,; assay type: functional
[23] = system: Rattus norvegicus; assay: Peripheral plasma levels in rats after oral administration of 100 mg/kg dose for 0.5 hr; assay type: functional, organism-based; parameters: dose 100 mg/kg; method in brief: as §1
[24] = system: Enterococcus faecium; assay: In vitro antimicrobial activity against Streptococcus faecium X66; assay type: functional, streptococcus fae-cium
[25] = system: Rattus norvegicus; assay: Peripheral plasma levels in rats after oral administration of 100 mg/kg dose for 1 hr; assay type: functional, organism-based; parameters: dose 100 mg/kg; method in brief: as §1
[26] = system: Mus musculus; assay: Peripheral plasma levels in mice after oral administration of 100 mg/kg dose for 0.5 hr; assay type: functional, organism-based; parameters: dose 100 mg/kg; method in brief: as §2
[27] = system: Clostridium septicum; assay: In vitro antimicrobial activity against anaerobic bacteria clostridium septicum 1128; assay type: functional
[28] = system: Streptococcus; assay: In vitro antimicrobial activity against aerobic bacteria Streptococcus D 8043; assay type: functional
[29] = system: Clostridioides difficile; assay: In vitro antimicrobial activity against anaerobic bacteria Clostridium difficile 2994; assay type: functional
[30] = system: Peptoniphilus asaccharolyticus; assay: In vitro antimicrobial activity against anaerobic bacteria peptococcus asaccharolyticus 1302; assay type: functional
[31] = system: Streptococcus; assay: In vitro antimicrobial activity against aerobic bacteria Streptococcus B 14; assay type: functional
[32] = system: Chlamydia trachomatis; assay: In vitro antimicrobial activity against chlamydia trachomatis.; assay type: functional
[33] = system: Mus musculus; assay: Peripheral plasma levels in mice after oral administration of 50 mg/kg dose for 2 hr; assay type: functional, organism-based; parameters: dose 50 mg/kg; method in brief: as §2
[34] = system: Prevotella melaninogenica; assay: In vitro antimicrobial activity against anaerobic bacteria bacteroides melaninogenicus 2736; assay type: functional
[35] = system: Fusobacterium; assay: In vitro antimicrobial activity against anaerobic bacteria fusobacterium symbiosum 1470; assay type: functional
[36] = system: Bacteroides fragilis; assay: In vitro antimicrobial activity against anaerobic bacteria bacteroides fragilis 1877; assay type: functional
[37] = system: Eikenella corrodens; assay: In vitro antimicrobial activity against anaerobic bacteria bacteroides corrodens 1874; assay type: functional
[38] = system: Staphylococcus epidermidis; assay: In vitro antimicrobial activity against aerobic bacteria Streptococcus epi 222; assay type: functional
[39] = system: Staphylococcus aureus; assay: In vitro antimicrobial activity against Staphylococcus aureus X1; assay type: functional
[40] = system: Clostridium perfringens; assay: In vitro antimicrobial activity against anaerobic bacteria clostridium perfringens 81,; assay type: functional
[41] = system: Fusobacterium necrophorum; assay: In vitro antimicrobial activity against anaerobic bacteria usobacterium necrophorum 6054A; assay type: functional
[42] = system: Mus musculus; assay: Peripheral plasma levels in mice after oral administration of 100 mg/kg dose for 2 hr; assay type: functional, organism-based; parameters: dose 100 mg/kg; method in brief: as §2
[43] = system: Haemophilus influenzae; assay: In vitro antimicrobial activity against Haemophilus influenzae.; assay type: functional
[44] = system: Staphylococcus epidermidis; assay: In vitro antimicrobial activity against aerobic bacteria Streptococcus epi 270; assay type: functional
[45] = system: Bacteroides fragilis; assay: In vitro antimicrobial activity against anaerobic bacteria bacteroides fragilis 1936B,; assay type: functional
[46] = system: Mus musculus; assay: Peripheral plasma levels in mice after oral administration of 50 mg/kg dose for 4 hr; assay type: functional, organism-based; parameters: dose 50 mg/kg; method in brief: as §2
[47] = system: Streptococcus; assay: In vitro antimicrobial activity against aerobic bacteria Streptococcus B 5; assay type: functional
[48] = system: Bacteroides fragilis; assay: In vitro antimicrobial activity against anaerobic bacteria bacteroides fragilis 111; assay type: functional
[49] = system: Mus musculus; assay: Peripheral plasma levels in mice after oral administration of 100 mg/kg dose for 4 hr; assay type: functional, organism-based; parameters: dose 100 mg/kg; method in brief: as §2
[50] = system: Rattus norvegicus; assay: Peripheral plasma levels in rats after oral administration of 100 mg/kg dose for 0.25 hr; assay type: functional, organism-based; parameters: dose 100 mg/kg; method in brief: as §1
[51] = system: Streptococcus pneumoniae; assay: In vivo effective dose against experimental infections in mice Strep. pneumoniae park when administered sc; assay type: functional
[52] = system: Staphylococcus aureus; assay: In vitro antimicrobial activity against aerobic bacteria Staphylococcus aureus X400; assay type: functional
[53] = system: Mus musculus; assay: Peripheral plasma levels in mice after oral administration of 50 mg/kg dose for 0.25 hr; assay type: functional, organism-based; parameters: dose 50 mg/kg; method in brief: as §2
[54] = system: Bacteroides thetaiotaomicron; assay: In vitro antimicrobial activity against anaerobic bacteria bacteroides thetaiotaomicron 1438; assay type: functional
[55] = In vitro antimicrobial activity against anaerobic bacteria peptostreptococcus intermedius 1264; assay type: functional
[56] = system: Staphylococcus aureus; assay: In vivo effective dose against experimental infections in mice Staphylococcus aureus X1 when administered sc; assay type: functional
[57] = system: Streptococcus pneumoniae; assay: In vivo effective dose against experimental infections in mice Strep. pneumoniae park when administered orally; assay type: functional; conditions: po
[58] = system: Staphylococcus aureus; assay: In vitro antimicrobial activity against aerobic bacteria Staphylococcus aureus V140,; assay type: functional
[59] = system: Streptococcus pneumoniae; assay: In vitro antimicrobial activity against Streptococcus pneumoniae; assay type: functional
[60] = system: Collinsella aerofaciens; assay: In vitro antimicrobial activity against anaerobic bacteria eubacterium aerofaciens 1235; assay type: functional
[61] = system: Peptostreptococcus anaerobius; assay: In vitro antimicrobial activity against anaerobic bacteria eubacterium peptostreptococcus anaerobius 1428,; assay type: functional
[62] = system: Staphylococcus aureus; assay: In vitro antimicrobial activity against aerobic bacteria Staphylococcus aureus V135; assay type: functional
[63] = system: Streptococcus pyogenes; assay: In vivo effective dose against experimental infections in rodent caused by Streptococcus pyogenes C203 when administered sc; assay type: functional
[64] = system: Staphylococcus aureus; assay: In vitro antimicrobial activity against aerobic bacteria Staphylococcus aureus V41; assay type: functional
[65] = system: Rattus norvegicus; assay: Peripheral plasma levels in rats after oral administration of 100 mg/kg dose for 2 hr; assay type: functional, organism-based; parameters: dose 100 mg/kg; method in brief: as §1
[66] = system: Mus musculus; assay: Peripheral plasma levels in mice after oral administration of 100 mg/kg dose for 1 hr; assay type: functional, organism-based; parameters: dose 100 mg/kg; method in brief: as §2
[67] = system: Streptococcus; assay: In vitro antimicrobial activity against aerobic bacteria Streptococcus D 2041; assay type: functional

Structure (SMILES): CC[C@H]1C[C@@H](C)C(=O)/C=C/C(C)=C/[C@H](CO[C@@H]2O[C@H](C)[C@@H](O)[C@@H](OC)[C@H]2OC)[C@@H](CC)OC(=O)C[C@@H](O)[C@H](C)[C@H]1O[C@@H]1O[C@H](C)[C@@H](O)[C@H](N(C)C)[C@H]1O
- MIC [1]: > 128 µg/mL
- MIC [2]: > 128 µg/mL
- MIC [3]: 16 µg/mL (≈ 21.1 µM)
- MIC [4]: 0.5 µg/mL (≈ 0.66 µM)
- MIC [5]: 2 µg/mL (≈ 2.64 µM)
- MIC [6]: 0.25 µg/mL (≈ 0.33 µM)
- MIC [7]: 16 µg/mL (≈ 21.1 µM)
- MIC [8]: 64 µg/mL (≈ 84.4 µM)
- MIC [9]: 2 µg/mL (≈ 2.64 µM)
- Concentration [10]: 5.1 µg/mL
- Concentration [11]: 0.5 µg/mL
- MIC [12]: 8 µg/mL (≈ 10.6 µM)
- Concentration [13]: 2.6 µg/mL
- MIC [14]: 0.5 µg/mL (≈ 0.66 µM)
- MIC [15]: 8 µg/mL (≈ 10.6 µM)
- Concentration [16]: 2 µg/mL
- ED50 [17]: 7 mg/kg
- MIC [18]: 16 µg/mL (≈ 21.1 µM)
- ED50 [19]: 10 mg/kg
- MIC [20]: 0.25 µg/mL (≈ 0.33 µM)
- MIC [21]: 2 µg/mL (≈ 2.64 µM)
- MIC [22]: 1 µg/mL (≈ 1.32 µM)
- Concentration [23]: 7.4 µg/mL
- MIC [24]: 16 µg/mL (≈ 21.1 µM)
- Concentration [25]: 7.2 µg/mL
- Concentration [26]: 4.5 µg/mL
- MIC [27]: < 0.5 µg/mL
- MIC [28]: 8 µg/mL (≈ 10.6 µM)
- MIC [29]: < 0.5 µg/mL
- MIC [30]: 2 µg/mL (≈ 2.64 µM)
- MIC [31]: 16 µg/mL (≈ 21.1 µM)
- MIC [32]: 0.5 µg/mL (≈ 0.66 µM)
- Concentration [33]: 2.2 µg/mL
- MIC [34]: 4 µg/mL (≈ 5.28 µM)
- MIC [35]: 2 µg/mL (≈ 2.64 µM)
- MIC [36]: 4 µg/mL (≈ 5.28 µM)
- MIC [37]: 4 µg/mL (≈ 5.28 µM)
- MIC [38]: 0.12 µg/mL (≈ 0.158 µM)
- MIC [39]: 0.25 µg/mL (≈ 0.33 µM)
- MIC [40]: 2 µg/mL (≈ 2.64 µM)
- MIC [41]: 8 µg/mL (≈ 10.6 µM)
- Concentration [42]: 2.3 µg/mL
- MIC [43]: 16 µg/mL (≈ 21.1 µM)
- MIC [44]: > 128 µg/mL
- MIC [45]: 4 µg/mL (≈ 5.28 µM)
- Concentration [46]: 0.9 µg/mL
- MIC [47]: 8 µg/mL (≈ 10.6 µM)
- MIC [48]: 4 µg/mL (≈ 5.28 µM)
- Concentration [49]: 0.8 µg/mL
- Concentration [50]: 4.6 µg/mL
- ED50 [51]: > 20 mg/kg
- MIC [52]: 0.5 µg/mL (≈ 0.66 µM)
- Concentration [53]: 0.9 µg/mL
- MIC [54]: 4 µg/mL (≈ 5.28 µM)
- MIC [55]: 4 µg/mL (≈ 5.28 µM)
- ED50 [56]: 2.2 mg/kg
- ED50 [57]: > 50 mg/kg
- MIC [58]: 0.5 µg/mL (≈ 0.66 µM)
- MIC [59]: 2 µg/mL (≈ 2.64 µM)
- MIC [60]: 2 µg/mL (≈ 2.64 µM)
- MIC [61]: < 0.5 µg/mL
- MIC [62]: 0.25 µg/mL (≈ 0.33 µM)
- ED50 [63]: 4.3 mg/kg
- MIC [64]: 0.25 µg/mL (≈ 0.33 µM)
- Concentration [65]: 8.7 µg/mL
- Concentration [66]: 3.4 µg/mL
- MIC [67]: 8 µg/mL (≈ 10.6 µM)
